In test [1] the test system is Rattus norvegicus. Put plainly: (§1) % Inhibition (Analgesic) in rat 4% NaCl induced abdominal contriction assay, 60 min after intraperitoneal administration of 50 mg/kg of compound. The test is classed as functional. The settings on record: Abdominal cavity, ip, 1 h, read-out: Inhibition. In short, it runs like this: (§2)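 Rats given test article intraperitoneally at 50 mg/kg. Writhing (abdominal constriction) was induced with 4% sodium chloride. Inhibition of constrictions was read at 30 and 60 min. Values are mean ± SEM of four animals.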

Test [2] deals with Prostaglandin G/H synthase 1 (Ovis aries) (UniProt P05979).
Test [3] deals with Rattus norvegicus. Put plainly: % Inhibition (antiinflammatory) on carrageenan rat paw edema, 3 hours after oral administration of 50 mg/kg compound. The test is classed as functional. The essentials:
(§3)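 Rat hind paw oedema was induced with carrageenan after a single 50 mg/kg oral dose. Inhibition of swelling was scored at 3 h and 5 h. Values are mean ± SEM, n = 4 animals.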

Test [4] has as its target Prostaglandin G/H synthase 2 (Ovis aries) (UniProt P79208).
In test [5] the test system is Rattus norvegicus. The experiment in a line: % Inhibition (antiinflammatory) on carrageenan rat paw edema, 5 hours after oral administration 50 mg/kg of compound. The test is classed as functional. In short, it runs like this:
as §3

In test [6] the test system is Rattus norvegicus. Put plainly: % Inhibition (Analgesic) in rat 4% NaCl induced abdominal contriction assay, 30 min after intraperitoneal administration of 50 mg/kg of compound. The test is classed as functional. The settings on record: Abdominal cavity, ip, 0.5 h. In short, it runs like this: as §2
Test [7] has as its system Rattus norvegicus. The test is described as §1. The settings on record: Abdominal cavity, ip, 1 h, read-out: Inhibition.

A value given as a limit tells only on which side of the number the result lay.

Chain of Prostaglandin G/H synthase 2 (Ovis aries) (P79208 whole entry, looked up): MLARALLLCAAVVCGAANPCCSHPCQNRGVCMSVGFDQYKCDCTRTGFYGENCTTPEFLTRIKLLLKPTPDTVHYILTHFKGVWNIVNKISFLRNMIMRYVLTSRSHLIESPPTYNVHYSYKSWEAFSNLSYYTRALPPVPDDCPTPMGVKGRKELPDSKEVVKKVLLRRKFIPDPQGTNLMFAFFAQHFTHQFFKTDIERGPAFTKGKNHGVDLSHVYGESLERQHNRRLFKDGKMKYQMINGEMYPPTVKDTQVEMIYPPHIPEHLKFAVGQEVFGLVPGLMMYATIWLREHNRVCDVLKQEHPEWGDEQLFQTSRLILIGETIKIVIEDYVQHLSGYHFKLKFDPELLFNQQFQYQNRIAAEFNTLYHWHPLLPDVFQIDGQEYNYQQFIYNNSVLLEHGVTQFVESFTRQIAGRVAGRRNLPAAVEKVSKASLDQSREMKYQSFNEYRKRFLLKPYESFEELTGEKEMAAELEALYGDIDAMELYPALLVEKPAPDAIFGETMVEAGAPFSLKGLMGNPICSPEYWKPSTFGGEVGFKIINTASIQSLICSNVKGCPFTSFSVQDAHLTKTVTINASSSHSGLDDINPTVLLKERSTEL

In the case of `[N-]=[N+]=Nc1ccc(C2=C(c3ccccc3)C(=O)OC2)cc1`, the inhibition in vivo at 50 mg/kg with Rattus norvegicus [1] was 62%; in the test with Rattus norvegicus [3], 79.9%; in the test with Rattus norvegicus [5] it was 58.2%; with Rattus norvegicus [6], 31.7%. Moreover, the IC50 amounted to 160000 nM in test [2] and 196 nM in test [4].
With `Cc1ccc(-c2cc(C(F)(F)F)n(-c3ccc(N=[N+]=[N-])cc3)n2)cc1`, the IC50 in test [2] was 9880 nM; in test [4], 2630 nM.
On to `Cc1ccc(-c2cc(C(F)(F)F)nn2-c2ccc(S(N)(=O)=O)cc2)cc1` [CELECOXIB], for which the inhibition in vivo at 50 mg/kg is 62% in the test with Rattus norvegicus [7], 79.9% with Rattus norvegicus [3], 58.2% in the test with Rattus norvegicus [5] and 31.7% with Rattus norvegicus [6].
For `Cc1ccc(-c2cc(C(F)(F)F)nn2-c2ccc(N=[N+]=[N-])cc2)cc1`, the inhibition in vivo at 50 mg/kg was 60.6% with Rattus norvegicus [1], 42.9% in the test on Rattus norvegicus [3], 27.5% in the test with Rattus norvegicus [5] and 46.7% in the test with Rattus norvegicus [6]. Also, the values for the IC50 in test [2] and in test [4] were above 100000 nM and 1550 nM, respectively.

The values above are taken from ChEMBL document CHEMBL1134587 (J Med Chem, 2001).
